The values below come from ChEMBL document CHEMBL1134364, “Antipsoriatic anthrones with modulated redox properties. 5. Potent inhibition of human keratinocyte growth, induction of keratinocyte differentiation, and reduced membrane damage by novel 10-arylacetyl-1,8-dihydroxy-9(10H)-anthracenones” (J Med Chem, 2001).

Structures are written as SMILES.

A short description of data set [1]: Partition coefficient (logP). As to conditions: octanol/water. Type of data set: physicochemical.
A short description of data set [2]: Concentration required to inhibit 50% growth of HaCaT cells. In kind it is functional, cell-based. As to conditions: Homo sapiens. A digest of the protocol:
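HaCaT keratinocytes treated for 48 h. Proliferation read by counting dispersed cells under phase-contrast microscope. Growth inhibition tested for significance against control, N = 3, P < 0.01.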

Data set [3] in a line: Inhibition of LTB4 biosynthesis in bovine polymorphonuclear leukocytes using nordihydroguaiaretic acid. Type of data set: functional, cell-based, Bos taurus.
Data set [4] is described as follows: Deoxyribose degradation activity was measured as hydroxyl radical formation.
Data set [5] can be described thus: Cytotoxic activity of LDH(mu) release in HaCaT cells was measured after treatment with 2 uM of the compound. Type of data set: functional, Homo sapiens. An outline of the steps:
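HaCaT cells treated with 2 µM compound. Membrane damage read as lactate dehydrogenase activity (mU) released into the culture medium. N = 3, SD < 10%.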

Data set [6] is described as follows: Induction of Keratinocyte Differentiation in cross-linked envelope assay at 5 uM expressed as difference of the amount of cross-linked protein as a measure of HaCaT keratinocyte differentiation. Type of data set: functional, Homo sapiens. An outline of the steps:
(§1)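 HaCaT cultures were 144 h post-confluent; medium replaced, compound added from DMSO stocks diluted in DMEM (final DMSO 0.2%), controls DMSO or medium alone, 48 h. Cells were detached with trypsin/EDTA, lysed in SDS/β-ME, dot-blotted, TCA-heated, Coomassie-stained and scanned. Value is cross-linked protein minus vehicle, per mg protein (Bradford), mean ± SEM of 3 experiments.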

Data set [7] in a line: Induction of Keratinocyte Differentiation in cross-linked envelope assay at 1 uM expressed as difference of the amount of cross-linked protein as a measure of HaCaT keratinocyte differentiation. Type of data set: functional, Homo sapiens. An outline of the steps:
as §1

Data set [8] can be described thus: Induction of Keratinocyte Differentiation in cross-linked envelope assay at 10 uM expressed as difference of the amount of cross-linked protein as a measure of HaCaT keratinocyte differentiation. In kind it is functional, Homo sapiens. An outline of the steps: as §1

One may read the logP as a log measure of how a compound divides between an organic and an aqueous phase. The low end stands for a more hydrophilic compound, the high end for a more lipophilic compound. One may read the IC50 as the concentration that inhibits the measured activity by half. The low end stands for greater potency in that assay, the high end for weaker potency in that assay. Consider `COc1cccc(CC(=O)C2c3cccc(O)c3C(=O)c3c(O)cccc32)c1`, for which the logP in data set [1] was 4.16. Also, the values for the half-maximal inhibitory concentration (IC50) in data set [2] and in data set [3] were 2700 nM and 3000 nM, respectively. Moreover, the Activity in data set [4] is less than 0.3.
The molecule `CN(C)c1ccc(CC(=O)C2c3cccc(O)c3C(=O)c3c(O)cccc32)cc1` gave a logP in data set [1] of 4.42. The IC50 in data set [2] is 1300 nM; in data set [3], 6000 nM.
The matching figures for `CSc1ccc(CC(=O)C2c3cccc(O)c3C(=O)c3c(O)cccc32)cc1`: 4.42, 1600 nM and 6000 nM.
`CC(C)(C)c1cc(CC(=O)C2c3cccc(O)c3C(=O)c3c(O)cccc32)cc(C(C)(C)C)c1O` came in with an LDH in data set [5] of 199 MU. Also, in data set [2], the IC50 stood at 3000 nM.
Take `O=C1c2c(O)cccc2C(Cc2ccccc2)c2cccc(O)c21`: the Activity is listed as -0.8 ug (mg of protein)-1 in data set [6], -1 ug (mg of protein)-1 in data set [7] and 0.9 ug (mg of protein)-1 in data set [8].
Turning to `O=C1c2c(O)cccc2C(C(=O)Cc2ccc(-c3ccccc3)cc2)c2cccc(O)c21`, the Activity in data set [6] was 3.8 ug (mg of protein)-1; in data set [7] it was 1.8 ug (mg of protein)-1; in data set [8] it was 4.6 ug (mg of protein)-1; in data set [4] it was less than 0.3. The same molecule gave a logP in data set [1] of 5.02. The IC50 in data set [2] was 2200 nM; in data set [3] it was 7000 nM.
With `CCOc1ccc(CC(=O)C2c3cccc(O)c3C(=O)c3c(O)cccc32)cc1`, the logP in data set [1] was determined as 4.51. In addition, the LDH in data set [5] is on record as 142 MU. Also, the figures for the IC50 in data set [2] and in data set [3] were 1700 nM and 1000 nM, respectively. Further, in data set [4], the Activity was less than 0.3.
As for `O=C1c2cccc(O)c2C(=O)c2c(O)cccc21` [DANTHRON], the Activity was -0.1 ug (mg of protein)-1 in data set [6], 0.6 ug (mg of protein)-1 in data set [7] and 0 ug (mg of protein)-1 in data set [8].
Regarding `COc1ccc(CC(=O)C2c3cccc(O)c3C(=O)c3c(O)cccc32)cc1O`, the logP in data set [1] stood at 3.41. Moreover, the IC50 in data set [2] was found to be 1900 nM; in data set [3], 8000 nM.
For `O=C1c2c(O)cccc2C(C(=O)Cc2ccc(C(F)(F)F)cc2)c2cccc(O)c21` the same measures were 4.4, 1600 nM and 11000 nM.
For `CCCCOc1ccc(CC(=O)C2c3cccc(O)c3C(=O)c3c(O)cccc32)cc1`, the Activity is 3.4 ug (mg of protein)-1 in data set [6], 2.5 ug (mg of protein)-1 in data set [7], 3.4 ug (mg of protein)-1 in data set [8] and less than 0.3 in data set [4]. Also, in data set [1], the logP is 5.41. Moreover, the IC50 in data set [2] is 1200 nM; in data set [3], 1500 nM.
In the case of `O=C1c2ccccc2Cc2ccccc21` [ANTHRONE], the Activity in data set [6] was 0.3 ug (mg of protein)-1; in data set [7], 0.5 ug (mg of protein)-1; in data set [8], 0.8 ug (mg of protein)-1.
With `O=C1c2c(O)cccc2C(C(=O)Cc2ccccc2Nc2c(Cl)cccc2Cl)c2cccc(O)c21`, in data set [1], the logP came to 3.91. The LDH in data set [5] was 247 MU. The IC50 in data set [2] is 1300 nM; in data set [3], 3000 nM. In addition, the Activity in data set [4] came out at 0.45.
As to `CCOC(=O)c1ccc(CC(=O)C2c3cccc(O)c3C(=O)c3c(O)cccc32)cc1`, the logP in data set [1] came to 4.34. Moreover, the values for the IC50 in data set [2] and in data set [3] were 1300 nM and 6000 nM, respectively. For the same molecule, the Activity in data set [4] was less than 0.3.
`COC(=O)c1ccc(CC(=O)C2c3cccc(O)c3C(=O)c3c(O)cccc32)cc1`: the logP in data set [1] was found to be 4.07. This molecule came in with an LDH in data set [5] of 164 MU. For the same molecule, the figures for the IC50 in data set [2] and in data set [3] were 1800 nM and 12000 nM, respectively. Besides, the Activity in data set [4] is less than 0.3.
The matching figures for `CC(C(=O)C1c2cccc(O)c2C(=O)c2c(O)cccc21)c1ccc(C(=O)c2ccccc2)cc1` (stereo unspecified): 4.46, 191 MU, 900 nM, 9000 nM and less than 0.3.
In data set [1], `O=C(O)Cc1ccc(CC(=O)C2c3cccc(O)c3C(=O)c3c(O)cccc32)cc1` returned a logP of 2.84. Also, the IC50 amounted to 1700 nM in data set [2] and 3000 nM in data set [3]. The molecule also showed an Activity in data set [4] of 0.93.
The matching figures for `COc1ccc(COc2ccc(CC(=O)C3c4cccc(O)c4C(=O)c4c(O)cccc43)cc2)cc1`: 4.91, 3200 nM, 1500 nM and less than 0.3.
For the molecule `N#Cc1ccc(CC(=O)C2c3cccc(O)c3C(=O)c3c(O)cccc32)cc1`, in data set [1], the logP is 3.58. Further, the results for the IC50 in data set [2] and in data set [3] were 3200 nM and 9000 nM, respectively.
The matching figures for `O=C1c2c(O)cccc2C(C(=O)Cc2ccc(Cl)c(Cl)c2)c2cccc(O)c21`: 4.74, 1200 nM and 9000 nM.
`O=C1c2c(O)cccc2C(C(=O)Cc2ccc3c(c2)OCO3)c2cccc(O)c21` registered a logP in data set [1] of 4.06. For the same molecule, the IC50 in data set [2] stood at 3300 nM; in data set [3], 1000 nM. The molecule also returned an Activity in data set [4] of less than 0.3.
In data set [1], `CCCOc1ccc(CC(=O)C2c3cccc(O)c3C(=O)c3c(O)cccc32)cc1` showed a logP of 4.97. Further, the LDH in data set [5] is 132 MU. The IC50 turned out to be 1600 nM in data set [2] and 1000 nM in data set [3]. This molecule also showed an Activity in data set [4] of less than 0.3.
Molecule `CC(C)Oc1ccc(CC(=O)C2c3cccc(O)c3C(=O)c3c(O)cccc32)cc1` had a logP in data set [1] of 4.59. The IC50 in data set [2] worked out at 1800 nM; in data set [3], 15000 nM. The same molecule had an Activity in data set [4] of less than 0.3.
As for `O=C1c2c(O)cccc2C(C(=O)Cc2ccc(F)cc2)c2cccc(O)c21`, the Activity in data set [6] was 2.4 ug (mg of protein)-1; in data set [7], 0.6 ug (mg of protein)-1; in data set [8] it was 3.5 ug (mg of protein)-1; in data set [4], less than 0.3. In data set [1], this molecule returned a logP of 4.11. Further, the IC50 was found to be 2600 nM in data set [2] and 11000 nM in data set [3].
Regarding `O=C1c2c(O)cccc2C(C(=O)Cc2ccc(O)cc2)c2cccc(O)c21`, the Activity is 5.1 ug (mg of protein)-1 in data set [6], 2.5 ug (mg of protein)-1 in data set [7] and 6.2 ug (mg of protein)-1 in data set [8]. Also, the LDH in data set [5] was determined as 173 MU. The IC50 in data set [2] was 1700 nM.
In the case of `COc1ccc(CC(=O)C2c3cccc(O)c3C(=O)c3c(O)cccc32)cc1OC`, in data set [1], the logP amounted to 3.77. Also, the IC50 was found to be 4200 nM in data set [2] and 22000 nM in data set [3]. Moreover, in data set [4], the Activity was 0.86.
For `O=C1c2c(O)cccc2C(C(=O)Cc2ccc(I)cc2)c2cccc(O)c21` the same measures were 4.8, 3100 nM, 1500 nM and less than 0.3.
Molecule `CC(C)Cc1ccc(C(C)C(=O)C2c3cccc(O)c3C(=O)c3c(O)cccc32)cc1` (stereo unspecified) displayed a logP in data set [1] of 5.57. For the same molecule, half-maximal inhibition in data set [2] (IC50) was put at 3500 nM.
In turn, `CC(C)(C)OC(=O)Nc1ccc(CC(=O)C2c3cccc(O)c3C(=O)c3c(O)cccc32)cc1` came in with a logP in data set [1] of 4.17. Further, the IC50 in data set [2] was found to be 1800 nM; in data set [3], 2000 nM. The molecule also returned an Activity in data set [4] of 0.97.
In data set [5], `O=C1c2c(O)cccc2C(C(=O)Cc2ccc([N+](=O)[O-])cc2)c2cccc(O)c21` returned an LDH of 179 MU. In data set [2], this molecule showed an IC50 of 4700 nM.
Take `Nc1ccc(CC(=O)C2c3cccc(O)c3C(=O)c3c(O)cccc32)cc1`: the Activity in data set [6] is 6 ug (mg of protein)-1; in data set [7], 0 ug (mg of protein)-1; in data set [8] it was 6.6 ug (mg of protein)-1; in data set [4] it was 1.43. This molecule also showed a logP in data set [1] of 3.29. Besides, the IC50 in data set [2] was 1200 nM; in data set [3], 1000 nM.
In turn, `O=C1c2c(O)cccc2C(C(=O)Cc2ccc(Cl)cc2)c2cccc(O)c21` displayed a logP in data set [1] of 4.49. Moreover, the IC50 in data set [2] is 2200 nM; in data set [3], 1000 nM. In data set [4], this molecule yielded an Activity of less than 0.3.
Consider `COc1ccccc1CC(=O)C1c2cccc(O)c2C(=O)c2c(O)cccc21`, for which the logP in data set [1] is 4.2. The LDH in data set [5] is recorded as 125 MU. Also, in data set [2], the IC50 came out at 1600 nM.
As for `CC(C(=O)C1c2cccc(O)c2C(=O)c2c(O)cccc21)c1ccccc1` (stereo unspecified), the lipophilicity (logP) in data set [1] was 4.43. For the same molecule, the results for the IC50 in data set [2] and in data set [3] were 1000 nM and 18000 nM, respectively. In data set [4], this molecule displayed an Activity of less than 0.3.
Molecule `COc1cccc(COc2ccc(CC(=O)C3c4cccc(O)c4C(=O)c4c(O)cccc43)cc2)c1` had a logP in data set [1] of 5.19. The molecule also yielded an LDH in data set [5] of 159 MU. For the same molecule, the half-inhibitory concentration (IC50) in data set [2] and in data set [3] was 1000 nM in each case. The Activity in data set [4] is less than 0.3.
The molecule `O=C1c2c(O)cccc2C(C(=O)Cc2ccc(OCc3ccccc3)cc2)c2cccc(O)c21` gave an LDH in data set [5] of 202 MU. In addition, the figures for the IC50 in data set [2] and in data set [3] were 2400 nM and 600 nM, respectively. In data set [4], this molecule yielded an Activity of less than 0.3.
For `O=C1c2c(O)cccc2C(C(=O)Cc2ccc(Br)cc2)c2cccc(O)c21`, the logP in data set [1] is 4.6. Besides, the IC50 in data set [2] stood at 2900 nM; in data set [3], 700 nM. Further, in data set [4], the Activity is less than 0.3.
